Results published in ChEMBL document CHEMBL5360580 (Eur J Med Chem, 2023).
The source made the active and inactive calls. The calls are words filed in the database; no cut-off is given here.

Experiments:
SARS-CoV-2 [1] = experiment: Antiviral activity against SARS-CoV-2 infected in African green monkey Vero E6 cells assessed as inhibition of viral replication at 1 uM incubated for 24 hrs by IFA assay relative to control; assay type: functional; settings: Severe acute respiratory syndrome coronavirus 2, Vero C1008
[2] = Observed AUC (0 to infinity) in ICR mouse at 30 mg/kg, po measured upto 24 hrs by LC-MS/MS analysis; assay type: ADME, organism-based; design: dose 30 mg/kg, time < 24 hrs, route po; settings: in vivo
How it was run: (§1)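 Male-unspecified ICR (CD-1) mice, N = 3 per group, were fasted 12 h. Compound in DMSO/0.5% HMPC (5/95, v/v) was given orally at 30 mg/kg or intravenously at 2.5 mg/kg. Femoral-vein blood was drawn at 0.25, 0.5, 1, 2, 4, 8 and 24 h, and serum analyte levels were measured by LC-MS/MS.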

[3] = AUClast in ICR mouse at 30 mg/kg, po measured upto 24 hrs by LC-MS/MS analysis; assay type: ADME, organism-based; design: dose 30 mg/kg, time < 24 hrs, route po; settings: in vivo; how it was run: as §1
[4] = Selectivity index, ratio of CC50 for cytotoxicity against African green monkey Vero E6 to EC50 for antiviral activity against SARS-CoV-2 infected in African green monkey Vero E6 cells; assay type: toxicity, cell-based, Vero C1008; settings: read-out: Ratio CC50/EC50
[5] = Cmax in ICR mouse at 30 mg/kg, po measured upto 24 hrs by LC-MS/MS analysis; assay type: ADME, organism-based; design: dose 30 mg/kg, time < 24 hrs, route po; settings: in vivo; how it was run: as §1
[6] = Half life in ICR mouse at 30 mg/kg, po measured upto 24 hrs by LC-MS/MS analysis; assay type: ADME, organism-based; settings: in vivo; how it was run: as §1
SARS-CoV-2 [7] = experiment: Antiviral activity against SARS-CoV-2 infected in African green monkey Vero E6 cells assessed as inhibition of viral replication incubated for 24 hrs by IFA assay; assay type: functional, organism-based; settings: Severe acute respiratory syndrome coronavirus 2, Vero C1008, 24 h
[8] = Observed MRT (0 to infinity) in ICR mouse at 30 mg/kg, po measured upto 24 hrs by LC-MS/MS analysis; assay type: ADME, organism-based; settings: in vivo; how it was run: as §1
Vero C1008 [9] = experiment: Cytotoxicity against African green monkey Vero E6 cells assessed as reduction in cell viability measured after 48 hrs by CCK-8 assay; assay type: toxicity, cell-based; settings: chlorocebus sabaeus, vero c1008, 48 h
[10] = Half life in ICR mouse at 2.5 mg/kg, iv measured upto 24 hrs by LC-MS/MS analysis; assay type: ADME, organism-based; settings: in vivo, iv, 2.5 mg/kg, 24 h; how it was run: as §1
[11] = Oral bioavailability in ICR mouse at 30 mg/kg measured upto 24 hrs by LC-MS/MS analysis; assay type: ADME, organism-based; settings: in vivo; how it was run: as §1
Vero C1008 [12] = experiment: Downregulation of BECN1 level in African green monkey Vero E6 cells at 10 uM measured after 16 hrs by Western blotting analysis; assay type: functional, cell-based; settings: Chlorocebus sabaeus
How it was run: (§2)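 Vero-E6 cells in DMEM with 10% FBS were cultured overnight at 37 °C, 5% CO2, then treated with a concentration series for 16 h. Lysates were made in RIPA on ice and equalised for protein by BCA. Blots were probed for SKP2 or Beclin-1 plus β-actin and detected by ECL. The band-intensity ratio to β-actin was normalised to DMSO control.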

[13] = Subacute toxicity in ICR mouse assessed as change in spleen histology at 50 to 200 mg/kg, po qd administered for 10 days; assay type: organism-based; settings: in vivo, 240 h, dose 50-200 mg/kg, time 10 day
How it was run: (§3)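 Male ICR mice (18–20 g), ten per group, received oral doses once daily for ten days, with a control group alongside. Body weight, food intake and behaviour were observed daily. Animals were fasted before dissection, and heart, liver, spleen, lung, kidney and administration site were collected for organ weight and histology.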

Vero C1008 [14] = experiment: Downregulation of SKP2 level in African green monkey Vero E6 cells at 0.3 to 10 uM measured after 16 hrs by Western blotting analysis; assay type: functional, cell-based; settings: Chlorocebus sabaeus, dose 0.3-10 µM; how it was run: as §2
Vero C1008 [15] = experiment: Downregulation of BECN1 level in African green monkey Vero E6 cells at 1 to 3 uM measured after 16 hrs by Western blotting analysis; assay type: functional, cell-based; settings: Chlorocebus sabaeus, dose 1-3 µM; how it was run: as §2
[16] = Subacute toxicity in ICR mouse assessed as change in body weight at 50 to 200 mg/kg, po qd administered for 10 days; assay type: organism-based; settings: in vivo, 240 h, dose 50-200 mg/kg, time 10 day; how it was run: as §3
[17] = Aqueous solubility of compound at 0.5 mg/mL in presence of acetonitrile by HPLC analysis; assay type: physicochemical; settings: buffer
How it was run: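 Compound was suspended in water, vortexed vigorously and filtered through a 0.22 μm membrane. The filtrate was diluted 2-fold with 80% acetonitrile and analysed by reversed-phase amide HPLC. Concentration was read against a standard curve prepared from a 0.5 mg/mL solution in 80% acetonitrile. Single determination.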

[18] = Subacute toxicity in ICR mouse assessed as change in heart histology at 50 to 200 mg/kg, po qd administered for 10 days; assay type: organism-based; settings: in vivo, 240 h, dose 50-200 mg/kg, time 10 day; how it was run: as §3
[19] = Subacute toxicity in ICR mouse assessed as mortality at 50 to 200 mg/kg, po qd administered for 10 days; assay type: organism-based; settings: in vivo, 240 h, dose 50-200 mg/kg, time 10 day; how it was run: as §3
[20] = Subacute toxicity in ICR mouse assessed as change in organ weight at 50 to 200 mg/kg, po qd administered for 10 days; assay type: organism-based; settings: in vivo, 240 h, dose 50-200 mg/kg, time 10 day; how it was run: as §3
[21] = Observed MRT (0 to infinity) in ICR mouse at 2.5 mg/kg, iv measured upto 24 hrs by LC-MS/MS analysis; assay type: ADME, organism-based; settings: in vivo, iv, 2.5 mg/kg, 24 h; how it was run: as §1
[22] = Subacute toxicity in ICR mouse assessed as change in liver histology at 50 to 200 mg/kg, po qd administered for 10 days; assay type: organism-based; settings: in vivo, 240 h, dose 50-200 mg/kg, time 10 day; how it was run: as §3
[23] = AUClast in ICR mouse at 2.5 mg/kg, iv measured upto 24 hrs by LC-MS/MS analysis; assay type: ADME, organism-based; design: dose 2.5 mg/kg, time < 24 hrs, route iv; settings: in vivo, 24 h; how it was run: as §1
[24] = Subacute toxicity in ICR mouse assessed as change in kidney histology at 50 to 200 mg/kg, po qd administered for 10 days; assay type: organism-based; settings: in vivo, 240 h, dose 50-200 mg/kg, time 10 day; how it was run: as §3
[25] = Observed AUC (0 to infinity) in ICR mouse at 2.5 mg/kg, iv measured upto 24 hrs by LC-MS/MS analysis; assay type: ADME, organism-based; design: dose 2.5 mg/kg, time < 24 hrs, route iv; settings: in vivo, 24 h; how it was run: as §1
[26] = Subacute toxicity in ICR mouse assessed as change in lung histology at 50 to 200 mg/kg, po qd administered for 10 days; assay type: organism-based; settings: in vivo, 240 h, dose 50-200 mg/kg, time 10 day; how it was run: as §3
SARS-CoV-2 [27] = experiment: Antiviral activity against SARS-CoV-2 infected in African green monkey Vero E6 cells assessed as inhibition of viral replication at 5 uM incubated for 24 hrs by IFA assay relative to control; assay type: functional; settings: Severe acute respiratory syndrome coronavirus 2, Vero C1008

For O=C(NC(=O)c1cc(Cl)ccc1O)c1ccc(C(F)(F)F)cc1, the inhibition at 1 µM (SARS-CoV-2 [1]) was < 10%.

Molecule O=C(Nc1ccc(C(F)(F)F)cc1)c1cc(Cl)cnc1O has an inhibition at 1 µM (SARS-CoV-2 [1]) of 50%.

With COc1ccc(Cl)cc1C(=O)Nc1ccc(C(F)(F)F)cc1 the inhibition at 1 µM (SARS-CoV-2 [1]) was < 10%.

With O=C(Nc1ccc(C(F)(F)F)cc1)c1cc(Cl)c(F)cc1O the AUC [2] was 1573 ng·h/mL, the AUClast [3] was 1563 ng·h/mL and the selectivity ratio [4] was 3.73. It also gave a Cmax [5] of 452 ng/mL, an inhibition at 1 µM (SARS-CoV-2 [1]) of 95% and a t1/2 [6] of 3.1 h. For the same molecule, the EC50 (SARS-CoV-2 [7]) was 1000 nM, the MRT [8] was 5.45 h and the CC50 (Vero C1008 [9]) was 3730 nM.

For O=S(=O)(Nc1ccc(C(F)(F)F)cc1)c1cc(Cl)ccc1O, the inhibition at 1 µM (SARS-CoV-2 [1]) was < 10%.

CC(=O)c1cc(Cl)cc(C(=O)Nc2ccc(C(F)(F)F)cc2)c1O gave an inhibition at 1 µM (SARS-CoV-2 [1]) of 50%.

Molecule O=C(Nc1ccc(C(F)(F)F)cc1)c1cc(Cl)ccc1O has an inhibition at 1 µM (SARS-CoV-2 [1]) of 95% and an EC50 (SARS-CoV-2 [7]) of 1310 nM.

O=C(Nc1ccc(C(F)(F)F)cc1Cl)c1cc(Cl)ccc1O gave an inhibition at 1 µM (SARS-CoV-2 [1]) of 79%.

With O=C(Nc1ccc(OC(F)(F)F)cc1)c1cc(Cl)c(F)cc1O the t1/2 [10] was 4.6 h, the bioavailability [11] was 12.7% and the Activity (Vero C1008 [12]) was “Active”. The AUC [2] was 5579 ng·h/mL, the AUClast [3] was 5547 ng·h/mL and the Activity [13] was “Non-Toxic”. For the same molecule, the selectivity ratio [4] was 4.73, the Activity (Vero C1008 [14]) was “Active” and the Cmax [5] was 2376 ng/mL. For the same molecule, the inhibition at 1 µM (SARS-CoV-2 [1]) was 91%, the Activity (Vero C1008 [15]) was “Active” and the Activity [16] was “Non-Toxic”. The solubility [17] was 0.1 µg/mL, the t1/2 [6] was 3.33 h and the Activity [18] was “Non-Toxic”. The Activity [19] was “Non-Toxic”, the EC50 (SARS-CoV-2 [7]) was 1000 nM and the Activity [20] was “Non-Toxic”. For the same molecule, the MRT [21] was 1.94 h, the Activity [22] was “Non-Toxic” and the AUClast [23] was 3646 ng·h/mL. The Activity [24] was “Non-Toxic”, the AUC [25] was 3678 ng·h/mL and the MRT [8] was 4.41 h. The CC50 (Vero C1008 [9]) was 4730 nM and the Activity [26] was “Non-Toxic”.

Molecule O=C(Nc1ccc(SC(F)(F)F)cc1)c1cc(Cl)c(F)cc1O has a selectivity ratio [4] of 1.63, an inhibition at 1 µM (SARS-CoV-2 [1]) of 87% and an EC50 (SARS-CoV-2 [7]) of 1610 nM. The CC50 (Vero C1008 [9]) was 2630 nM.

O=C(Nc1ccc(C(F)(F)F)c(Cl)c1)c1cc(Cl)c(F)cc1O showed a selectivity ratio [4] of 1.69, an inhibition at 1 µM (SARS-CoV-2 [1]) of 95% and an EC50 (SARS-CoV-2 [7]) of 2670 nM. The CC50 (Vero C1008 [9]) was 4520 nM.

For O=C(NCc1ccc(C(F)(F)F)cc1)c1cc(Cl)ccc1O, the inhibition at 1 µM (SARS-CoV-2 [1]) was 55%.

In the case of CCC(CC)COC(=O)[C@H](C)N[P@](=O)(OC[C@H]1O[C@@](C#N)(c2ccc3c(N)ncnn23)[C@H](O)[C@@H]1O)Oc1ccccc1, the inhibition at 1 µM (SARS-CoV-2 [1]) is reported as < 10% and the inhibition at 5 µM (SARS-CoV-2 [27]) is reported as 99%.

In the case of O=C(Nc1ccc(C(F)(F)F)cc1)c1cc(Cl)cc(Cl)c1O, the inhibition at 1 µM (SARS-CoV-2 [1]) is reported as < 10%.
